Measurements from different studies.
Protocols differ between the studies behind these lines.
Target: Dual specificity tyrosine-phosphorylation-regulated kinase 2 (DYRK2, Homo sapiens, UniProt Q92630)
Method: competition with immobilised ligand
Residues used in one study (Q92630 1-601): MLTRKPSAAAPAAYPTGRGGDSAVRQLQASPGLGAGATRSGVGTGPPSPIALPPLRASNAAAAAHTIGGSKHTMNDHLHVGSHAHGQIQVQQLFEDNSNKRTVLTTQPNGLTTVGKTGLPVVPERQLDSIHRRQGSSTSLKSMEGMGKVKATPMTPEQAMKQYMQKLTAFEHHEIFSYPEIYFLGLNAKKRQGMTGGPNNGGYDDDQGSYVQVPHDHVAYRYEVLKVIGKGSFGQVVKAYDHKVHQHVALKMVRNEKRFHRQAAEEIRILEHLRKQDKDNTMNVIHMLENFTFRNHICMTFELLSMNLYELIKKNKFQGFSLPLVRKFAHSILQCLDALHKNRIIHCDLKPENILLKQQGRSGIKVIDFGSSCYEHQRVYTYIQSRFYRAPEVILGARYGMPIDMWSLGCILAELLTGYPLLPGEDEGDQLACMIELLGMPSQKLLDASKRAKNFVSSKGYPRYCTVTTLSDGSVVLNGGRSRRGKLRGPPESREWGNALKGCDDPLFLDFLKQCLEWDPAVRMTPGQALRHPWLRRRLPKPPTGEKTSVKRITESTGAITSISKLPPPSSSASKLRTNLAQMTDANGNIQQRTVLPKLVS

Structure (SMILES) | assay | setting | remaining binding [%]
c1cncc(-c2cccc(Nc3nccc(NC4CCCCC4)n3)c2)c1 | binding | 10 µM | 78
O=C(NCCCN1CCOCC1)c1ccc(Nc2ncc(Cl)c(-c3ccc(Cl)s3)n2)cc1 | binding | 1 µM | 2.9
COc1cnc(Nc2cccc(S(N)(=O)=O)c2)nc1N1CCN(c2ccccc2)C(=O)C1 | binding | 1 µM | 56
O=C(Nc1c[nH]nc1C(=O)NC1CCNCC1)c1cc(F)cc(F)c1 | binding | 1 µM | 4.8
C=CC(=O)N1CCC(C(=O)NCC(=O)N2CCN(c3nc(-c4cnc(N)nc4C(F)F)nc(N4CCOCC4)n3)CC2)CC1 | binding | 1 µM | 80
CN(CCCC(F)(F)F)c1nccc(-c2cnn3ncccc23)n1 | binding | 1 µM | 77
CN(C(=O)c1ccccc1)c1cc(N(C)c2ccc3c(c2)CCc2ccc(C(=O)NCCN4CCOCC4)cc2C3=O)ccc1F | cell-free assay | 1 µM | 82
O=C(NCCCN1CCOCC1)c1ccc(Nc2nccc(-c3cc4ccccc4s3)n2)cc1 | binding | 1 µM | 16
O=C(Nc1ccc(Oc2ccc(F)cc2)cc1)N1CCc2ncccc2[C@H]1c1ccc(F)cc1 | cell-free assay | 1 µM | 84
Nc1ncc2c(n1)-c1c([nH]c3ccc(C#CC4CC4)cc13)CCCC2 | binding | 1 µM | 100
CO[C@@H](C)c1c(Nc2ccc([C@H](N(C)C(=O)C3CCS(=O)(=O)CC3)C(F)(F)F)cc2)cnc2cc(Cl)nn12 | cell-free assay | 1 µM | 89
Cc1cnc(Nc2ccc(C(=O)N3CCC(N4CCCC4)CC3)cc2)nc1-c1cc2ccccc2s1 | binding | 1 µM | 1.3
CCCOc1ccc([C@H]2[C@H](C(=O)O)[C@@H](c3ccc4c(c3)OCO4)CN2CC(=O)Nc2c(CC)cccc2CC)cc1 | cell-free assay | 1 µM | 74
C[C@@H](c1ccc(-n2cnc3c(N)ncnc32)cc1)N1CCc2nn(C)c(Cc3ccccc3)c2C1=O | binding | 0.1 µM | 79
